Assay results collected from several papers.
Lines come from different studies, so protocols differ.
Cell line: CAKI-1
Observed: cell growth or viability

| SMILES | test | conditions | quantity | value |
| --- | --- | --- | --- | --- |
| COc1ccc(-c2ccc(-c3ccc(C(=N)N)nc3)s2)cc1 |  |  | GI50 | 1640 nM |
| CC(=O)OC[C@H]1O[C@@H]([S-])[C@H](OC(C)=O)[C@@H](OC(C)=O)[C@@H]1OC(C)=O.CCP(CC)CC.[Au+] | resazurin |  | IC50 | 2290 nM |
| COc1ccc(C(=O)/C=C/c2cc3c(cc2Br)OCO3)cc1S(N)(=O)=O | SRB | 48 h | GI50 | 4600 nM |
| Cc1cc(C)n(C(=S)[S][Au][PH](CCCCCC[PH]([Au][S]C(=S)n2nc(C)cc2C)(c2ccccc2)c2ccccc2)(c2ccccc2)c2ccccc2)n1 |  |  | GI50 | 2160 nM |
| CC(C)C[C@H](NC(=O)[C@H](Cc1ccccc1)NC(=O)c1cnccn1)B(O)O | ATP luminescence |  | IC50 | 10 nM |
| S=C([S][Au-][P+](CCCCCC[P+]([Au-][S]C(=S)n1cccn1)(c1ccccc1)c1ccccc1)(c1ccccc1)c1ccccc1)n1cccn1 |  |  | GI50 | 7150 nM |
| [Cl-].[Cl-].[Ti+4].c1cc[cH-]c1.c1cc[cH-]c1 | XTT | 24 h | IC50 | > 200000 nM |
| COc1ccc(-c2ccc(-c3ccc(C(=N)N)nc3)s2)cc1Cl |  |  | GI50 | 1740 nM |
| COc1ccc(C(=O)/C=C/c2cccc(Cl)c2Cl)cc1S(N)(=O)=O | SRB | 10 µM | inhibition | 106% |
| O=C1Nc2ccccc2C1=NNc1nnc2n1N=C(c1ccccc1)CS2 | SRB | 10 µM | inhibition | 21% |
| COc1cc(Nc2nccc(-c3cnn4nc(OC)ccc34)n2)cc(C(F)(F)F)c1 | ATP luminescence |  | IC50 | 310 nM |
